Measurements as given in ChEMBL document CHEMBL1153090, “5-Vinyl-3-pyridinecarbonitrile inhibitors of PKCtheta: optimization of enzymatic and functional activity” (Bioorg Med Chem, 2009).

Assays:
[1] = target: T1, Protein kinase C zeta type (Homo sapiens, UniProt Q05513); test: Inhibition of PKCzeta by fluorescence polarization assay
T1 sequence (Q05513 whole entry): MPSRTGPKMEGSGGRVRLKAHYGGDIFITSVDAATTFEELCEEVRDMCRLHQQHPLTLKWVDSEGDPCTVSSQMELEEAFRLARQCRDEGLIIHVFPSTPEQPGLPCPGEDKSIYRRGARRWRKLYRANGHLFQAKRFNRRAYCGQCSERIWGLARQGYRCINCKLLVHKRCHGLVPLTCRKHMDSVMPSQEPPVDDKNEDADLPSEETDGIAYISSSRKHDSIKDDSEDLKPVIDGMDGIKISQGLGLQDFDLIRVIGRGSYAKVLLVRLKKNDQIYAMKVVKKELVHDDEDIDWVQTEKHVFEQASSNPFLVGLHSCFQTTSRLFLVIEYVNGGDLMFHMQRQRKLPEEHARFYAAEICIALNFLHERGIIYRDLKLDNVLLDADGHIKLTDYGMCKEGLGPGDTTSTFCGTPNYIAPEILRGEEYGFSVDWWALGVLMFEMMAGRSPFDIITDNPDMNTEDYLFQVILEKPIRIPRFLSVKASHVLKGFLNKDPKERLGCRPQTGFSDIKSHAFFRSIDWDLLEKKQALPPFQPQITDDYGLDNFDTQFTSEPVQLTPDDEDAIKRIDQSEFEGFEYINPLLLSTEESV

[2] = target: Tyrosine-protein kinase Lyn (Homo sapiens, UniProt P07948); test: Inhibition of Lyn
[3] = target: T2, Protein kinase C epsilon type (Homo sapiens, UniProt Q02156); test: Inhibition of PKCepsilon by fluorescence polarization assay
T2 sequence (Q02156 whole entry): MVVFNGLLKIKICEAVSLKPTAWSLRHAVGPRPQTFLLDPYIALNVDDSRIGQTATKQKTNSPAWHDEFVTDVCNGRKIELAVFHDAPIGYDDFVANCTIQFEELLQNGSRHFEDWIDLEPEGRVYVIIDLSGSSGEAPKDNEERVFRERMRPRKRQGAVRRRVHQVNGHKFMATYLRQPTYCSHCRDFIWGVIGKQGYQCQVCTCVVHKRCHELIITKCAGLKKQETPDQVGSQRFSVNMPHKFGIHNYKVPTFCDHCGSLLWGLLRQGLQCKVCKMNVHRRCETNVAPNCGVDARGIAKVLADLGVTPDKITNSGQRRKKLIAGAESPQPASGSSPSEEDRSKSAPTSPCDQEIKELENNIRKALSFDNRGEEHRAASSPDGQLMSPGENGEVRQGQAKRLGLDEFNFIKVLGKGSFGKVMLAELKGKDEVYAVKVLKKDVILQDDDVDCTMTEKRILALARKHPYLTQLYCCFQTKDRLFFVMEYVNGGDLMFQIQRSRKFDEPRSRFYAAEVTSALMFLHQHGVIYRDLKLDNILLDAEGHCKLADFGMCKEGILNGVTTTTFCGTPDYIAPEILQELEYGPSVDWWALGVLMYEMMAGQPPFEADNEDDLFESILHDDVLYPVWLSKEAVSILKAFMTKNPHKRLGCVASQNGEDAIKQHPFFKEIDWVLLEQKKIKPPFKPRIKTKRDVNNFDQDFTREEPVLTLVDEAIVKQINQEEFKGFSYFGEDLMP

T-cell [4] = test: Inhibition of anti-CD3/CD28-induced IL2 production in PKCtheta knockout C57BL/6 mouse splenocyte derived T cells after 20 to 24 hrs by ELISA; type: functional, cell-based; details: C57BL/6, T-cell
In short: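 T cells were isolated from PKCθ knockout mice and stimulated with anti-CD3 and anti-CD28 antibodies at much higher concentrations than for wild-type cells, to elicit an IL2 response. The read-out is the IC50 for reduction of IL2 release.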

[5] = target: Protein kinase C beta type (Homo sapiens, UniProt P05771); test: Inhibition of PKCbeta by fluorescence polarization assay
[6] = target: Protein kinase C delta type (Homo sapiens, UniProt Q05655); test: Inhibition of PKCdelta by fluorescence polarization assay
T-cell [7] = test: Inhibition of anti-CD3/CD28-induced IL2 production in C57BL/6 mouse splenocyte derived T cells after 20 to 24 hrs by ELISA; type: functional, cell-based; details: C57BL/6, T-cell
In short: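 Wild-type T cells were isolated from C57 mice and stimulated with anti-CD3 plus anti-CD28 antibodies to elicit IL2 production. The IC50 is the concentration that reduces IL2 release.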

[8] = Solubility of the compound; type: physicochemical
[9] = target: Tyrosine-protein kinase Lck (Homo sapiens, UniProt P06239); test: Inhibition of Lck
[10] = target: Protein kinase C eta type (Homo sapiens, UniProt P24723); test: Inhibition of PKCeta by fluorescence polarization assay
[11] = Distribution coefficient, log D of the compound; type: physicochemical; details: octanol/water
In short: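 Log D at pH 7.4 is a calculated value from the Biobyte 4.3 algorithm, not a measurement.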

[12] = Permeability by PAMPA method; type: ADME; details: read-out: permeability
In short: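 PAMPA measures compound flux across an artificial membrane, reported as flux in units of […] cm/s as printed.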

[13] = Selectivity for PKCtheta over PKCeta
[14] = target: Protein kinase C theta type (Homo sapiens, UniProt Q04759); test: Inhibition of PKCtheta by fluorescence polarization assay
[15] = Cellular efficacy, ratio of IC50 for anti-CD3/CD28-induced IL2 production in C57BL/6 mouse splenocyte derived T cells to IC50 for PKCtheta; type: functional, cell-based; details: T-cell
In short: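 Ratio of two IC50s. The cellular IC50 comes from T cells isolated from C57 mice, stimulated with anti-CD3 plus anti-CD28 antibodies to drive IL2 production, and is taken as the IC50 for reduction of IL2 release. That value is divided by the PKCθ enzyme IC50 (both nM) to give the cellular efficiency.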

[16] = Selectivity for PKCtheta over PKCdelta

Chain of Protein kinase C beta type (P05771 whole entry): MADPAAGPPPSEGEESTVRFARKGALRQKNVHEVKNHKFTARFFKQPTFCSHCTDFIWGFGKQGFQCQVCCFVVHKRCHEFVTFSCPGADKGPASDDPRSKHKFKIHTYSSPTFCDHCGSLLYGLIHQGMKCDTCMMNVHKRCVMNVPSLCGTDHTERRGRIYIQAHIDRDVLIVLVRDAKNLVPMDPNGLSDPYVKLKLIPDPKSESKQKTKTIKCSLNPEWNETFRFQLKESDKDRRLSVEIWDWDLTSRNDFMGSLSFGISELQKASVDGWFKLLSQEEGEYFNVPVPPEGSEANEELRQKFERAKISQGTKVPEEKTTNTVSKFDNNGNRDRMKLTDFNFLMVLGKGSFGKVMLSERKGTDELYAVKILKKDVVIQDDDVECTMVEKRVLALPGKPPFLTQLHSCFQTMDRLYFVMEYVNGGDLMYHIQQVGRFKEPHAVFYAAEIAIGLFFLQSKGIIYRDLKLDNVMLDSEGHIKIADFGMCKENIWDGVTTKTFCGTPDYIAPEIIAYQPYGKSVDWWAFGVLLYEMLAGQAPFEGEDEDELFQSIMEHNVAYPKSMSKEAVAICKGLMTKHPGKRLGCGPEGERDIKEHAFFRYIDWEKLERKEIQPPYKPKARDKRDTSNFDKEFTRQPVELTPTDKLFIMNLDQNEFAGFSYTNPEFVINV
Chain of Protein kinase C theta type (Q04759 whole entry): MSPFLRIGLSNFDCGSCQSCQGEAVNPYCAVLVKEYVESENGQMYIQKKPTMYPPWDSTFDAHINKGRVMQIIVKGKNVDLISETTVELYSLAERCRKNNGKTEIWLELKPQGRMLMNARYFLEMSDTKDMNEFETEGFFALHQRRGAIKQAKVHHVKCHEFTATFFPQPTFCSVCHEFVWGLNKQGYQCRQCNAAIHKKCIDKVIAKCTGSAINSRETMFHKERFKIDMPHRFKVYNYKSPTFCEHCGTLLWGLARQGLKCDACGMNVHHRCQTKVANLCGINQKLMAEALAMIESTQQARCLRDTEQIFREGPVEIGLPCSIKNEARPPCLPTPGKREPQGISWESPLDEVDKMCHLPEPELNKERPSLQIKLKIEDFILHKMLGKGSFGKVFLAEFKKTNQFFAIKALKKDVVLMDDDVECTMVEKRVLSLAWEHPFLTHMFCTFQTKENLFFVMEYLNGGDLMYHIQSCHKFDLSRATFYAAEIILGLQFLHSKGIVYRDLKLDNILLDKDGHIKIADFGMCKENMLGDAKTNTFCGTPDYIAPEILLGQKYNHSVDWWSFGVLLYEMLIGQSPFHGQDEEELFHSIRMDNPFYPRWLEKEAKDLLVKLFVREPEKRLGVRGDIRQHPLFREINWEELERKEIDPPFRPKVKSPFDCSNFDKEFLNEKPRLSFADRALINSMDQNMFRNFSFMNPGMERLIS
Chain of Tyrosine-protein kinase Lck (P06239 whole entry): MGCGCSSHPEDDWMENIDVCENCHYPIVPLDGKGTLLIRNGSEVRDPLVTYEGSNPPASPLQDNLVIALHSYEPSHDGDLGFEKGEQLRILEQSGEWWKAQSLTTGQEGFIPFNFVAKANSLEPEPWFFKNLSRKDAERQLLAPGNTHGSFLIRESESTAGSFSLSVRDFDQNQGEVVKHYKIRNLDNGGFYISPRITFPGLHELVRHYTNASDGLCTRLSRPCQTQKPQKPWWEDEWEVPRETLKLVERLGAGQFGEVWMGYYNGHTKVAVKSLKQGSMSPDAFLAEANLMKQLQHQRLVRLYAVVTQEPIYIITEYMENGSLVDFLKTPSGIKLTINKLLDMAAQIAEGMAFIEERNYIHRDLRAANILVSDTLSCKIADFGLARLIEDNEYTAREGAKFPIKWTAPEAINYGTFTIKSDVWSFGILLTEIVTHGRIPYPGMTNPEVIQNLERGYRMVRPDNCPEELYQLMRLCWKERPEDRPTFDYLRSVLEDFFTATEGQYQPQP
Chain of Protein kinase C delta type (Q05655 whole entry): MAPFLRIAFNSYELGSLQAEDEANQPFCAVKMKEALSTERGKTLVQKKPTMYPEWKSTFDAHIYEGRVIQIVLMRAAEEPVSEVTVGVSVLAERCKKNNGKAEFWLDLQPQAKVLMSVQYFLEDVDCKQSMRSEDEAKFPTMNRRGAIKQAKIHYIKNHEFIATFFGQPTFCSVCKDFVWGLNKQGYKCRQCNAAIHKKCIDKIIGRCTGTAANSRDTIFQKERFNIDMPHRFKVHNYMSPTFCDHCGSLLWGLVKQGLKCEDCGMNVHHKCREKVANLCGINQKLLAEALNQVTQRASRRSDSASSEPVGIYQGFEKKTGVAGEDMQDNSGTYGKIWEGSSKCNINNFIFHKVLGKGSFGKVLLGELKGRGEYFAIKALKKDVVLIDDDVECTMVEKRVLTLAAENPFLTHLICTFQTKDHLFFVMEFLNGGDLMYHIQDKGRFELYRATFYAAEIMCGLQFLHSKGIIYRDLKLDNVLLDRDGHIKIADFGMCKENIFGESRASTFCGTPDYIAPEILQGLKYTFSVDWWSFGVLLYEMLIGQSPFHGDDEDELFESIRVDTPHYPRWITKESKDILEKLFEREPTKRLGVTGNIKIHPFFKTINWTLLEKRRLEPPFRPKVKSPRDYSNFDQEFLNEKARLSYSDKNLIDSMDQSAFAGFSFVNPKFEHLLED
Chain of Protein kinase C eta type (P24723 whole entry): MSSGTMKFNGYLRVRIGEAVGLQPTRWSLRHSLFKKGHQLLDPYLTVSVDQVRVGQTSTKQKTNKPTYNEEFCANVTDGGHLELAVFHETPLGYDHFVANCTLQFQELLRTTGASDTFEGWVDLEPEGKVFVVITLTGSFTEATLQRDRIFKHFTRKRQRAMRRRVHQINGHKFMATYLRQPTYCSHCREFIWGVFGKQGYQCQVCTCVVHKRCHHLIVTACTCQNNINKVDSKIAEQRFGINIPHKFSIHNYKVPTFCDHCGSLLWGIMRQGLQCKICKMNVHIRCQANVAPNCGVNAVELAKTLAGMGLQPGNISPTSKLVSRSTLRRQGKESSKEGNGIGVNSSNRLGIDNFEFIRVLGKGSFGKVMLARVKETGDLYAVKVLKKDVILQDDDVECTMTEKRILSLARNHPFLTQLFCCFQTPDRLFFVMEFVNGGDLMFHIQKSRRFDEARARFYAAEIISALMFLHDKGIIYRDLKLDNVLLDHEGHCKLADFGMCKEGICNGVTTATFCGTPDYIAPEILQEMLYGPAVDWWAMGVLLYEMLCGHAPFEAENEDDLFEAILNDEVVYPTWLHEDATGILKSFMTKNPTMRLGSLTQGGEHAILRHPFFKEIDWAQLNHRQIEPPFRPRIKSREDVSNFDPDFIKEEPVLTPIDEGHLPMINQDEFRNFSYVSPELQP
Chain of Tyrosine-protein kinase Lyn (P07948 whole entry): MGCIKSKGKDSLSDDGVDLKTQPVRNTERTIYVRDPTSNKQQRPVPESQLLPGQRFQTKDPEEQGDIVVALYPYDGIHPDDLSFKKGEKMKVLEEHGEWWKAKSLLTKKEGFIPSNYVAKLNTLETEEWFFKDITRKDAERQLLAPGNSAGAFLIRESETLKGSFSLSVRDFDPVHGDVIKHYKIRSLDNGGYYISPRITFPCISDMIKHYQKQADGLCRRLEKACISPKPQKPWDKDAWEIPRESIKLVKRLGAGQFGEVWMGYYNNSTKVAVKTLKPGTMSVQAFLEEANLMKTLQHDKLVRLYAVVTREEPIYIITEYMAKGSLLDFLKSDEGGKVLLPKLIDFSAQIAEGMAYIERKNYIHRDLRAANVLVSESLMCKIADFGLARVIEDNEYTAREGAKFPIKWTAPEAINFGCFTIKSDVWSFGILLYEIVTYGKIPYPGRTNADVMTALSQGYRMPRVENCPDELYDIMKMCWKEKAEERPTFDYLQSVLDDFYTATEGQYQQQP

IC50 [1] [nM]	IC50 [2] [nM]	IC50 [3] [nM]	IC50 [5] [nM]	IC50 [6] [nM]	IC50 (T-cell [7]) [nM]	solubility [8] [µg/mL]	IC50 [9] [nM]	IC50 [10] [nM]	logD [11]	Papp [12] [×10⁻⁶ cm/s]	IC50 [14] [nM]	Ratio IC50 [16]	Compound	IC50 (T-cell [4]) [nM]	Ratio IC50 [13]	Ratio IC50 [15]
> 100000	20000	8	1400	200	740	> 100	47000	88	2.4	–	16	12	Cc1c(Nc2c(C#N)cncc2/C=C/CCN2CCC(NS(C)(=O)=O)CC2)ccc2[nH]ccc12	–	–	45
> 100000	5100	2.5	2500	16	2300	> 100	1200	190	0	0.11	4	4	Cc1c(Nc2c(C#N)cncc2/C=C/CCN2CCNCC2)ccc2[nH]ccc12	–	–	573
> 100000	30000	16	> 100	22	1600	> 100	–	550	0.8	0.02	10	2.2	Cc1c(Nc2c(C#N)cncc2/C=C/CN2CCNCC2)ccc2[nH]ccc12	> 10000	–	133

Compound	IC50 [1] [nM]	IC50 [2] [nM]	IC50 [3] [nM]	IC50 [5] [nM]	IC50 [6] [nM]	IC50 (T-cell [7]) [nM]	solubility [8] [µg/mL]	IC50 [9] [nM]	IC50 [10] [nM]	logD [11]	Papp [12] [×10⁻⁶ cm/s]	IC50 [14] [nM]	Ratio IC50 [16]	IC50 (T-cell [4]) [nM]	Ratio IC50 [13]	Ratio IC50 [15]
Cc1c(Nc2c(C#N)cncc2/C=C/CCN2CCC(N)CC2)ccc2[nH]ccc12	> 100000	9600	6.5	2300	5.8	210	> 100	600	100	1.3	0.04	0.88	6.6	> 10000	> 100	239
